# Test results published in ChEMBL document CHEMBL1125613, “Synthesis, receptor binding, and tissue distribution of 7 alpha- and 11 beta-substituted (17 alpha,20E)- and (17 alpha,20Z)-21-[125I]iodo-19-norpregna-1,3,5(10),20-tetraene-3,17-diols” (J Med Chem, 1991).
# Species on record: Rattus norvegicus
# Experiment: Biodistribution studied in the ovaries of immature Fischer female rats at 5 hour
# Format: ADME, organism-based, Female gonad
# Settings: in vivo
# Summary of the method: (§1)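 Immature female Fischer rats (24 days old, 55–60 g), unanesthetized in retention cages, given 3 μCi (111 kBq) nca 125I-labeled steroid in 200 μL via lateral tail vein. Vehicle was 9% ethanol in saline with 1% Tween-80, filtered 0.22 μm. Killed at 5 h under ether; tissues KCl-washed, blotted, weighed, gamma-counted; % ID/g, average of 4–5 rats, % CV.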
row,Structure (SMILES),Concentration [%]
1,C[C@@H]1Cc2cc(O)ccc2[C@H]2CC[C@@]3(C)[C@@H](CC[C@@]3(O)/C=C/[125I])[C@H]12,2.91

# Species on record: Rattus norvegicus
# Experiment: Biodistribution studied in the adrenals of immature Fischer female rats at 5 hour
# Format: ADME, organism-based, Adrenal gland
# Settings: in vivo
# Summary of the method: as §1
row,Structure (SMILES),Concentration [%]
1,C[C@@H]1Cc2cc(O)ccc2[C@H]2CC[C@@]3(C)[C@@H](CC[C@@]3(O)/C=C\[125I])[C@H]12,0.88

# Biological target: Estrogen receptor (Mus musculus) (UniProt O08537+P19785)
# Experiment: Relative binding affinity for murine cytoplasmic estrogen receptor as displacement of [3H]estradiol
# Format: protein assay
# Settings: not given
# Summary of the method: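 Murine uterine cytoplasmic extract incubated 18 h at 0–4 °C with 20 nM [3H]estradiol, with or without competitor at 2 nM to 20 μM. Concentration for 50% competition of specific binding was read from the curve. RBA = 100 × ratio of estradiol to competitor concentration at 50% competition. Mean of three experiments.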
# Sequence of Estrogen receptor (Mus musculus) (O08537 whole entry, looked up): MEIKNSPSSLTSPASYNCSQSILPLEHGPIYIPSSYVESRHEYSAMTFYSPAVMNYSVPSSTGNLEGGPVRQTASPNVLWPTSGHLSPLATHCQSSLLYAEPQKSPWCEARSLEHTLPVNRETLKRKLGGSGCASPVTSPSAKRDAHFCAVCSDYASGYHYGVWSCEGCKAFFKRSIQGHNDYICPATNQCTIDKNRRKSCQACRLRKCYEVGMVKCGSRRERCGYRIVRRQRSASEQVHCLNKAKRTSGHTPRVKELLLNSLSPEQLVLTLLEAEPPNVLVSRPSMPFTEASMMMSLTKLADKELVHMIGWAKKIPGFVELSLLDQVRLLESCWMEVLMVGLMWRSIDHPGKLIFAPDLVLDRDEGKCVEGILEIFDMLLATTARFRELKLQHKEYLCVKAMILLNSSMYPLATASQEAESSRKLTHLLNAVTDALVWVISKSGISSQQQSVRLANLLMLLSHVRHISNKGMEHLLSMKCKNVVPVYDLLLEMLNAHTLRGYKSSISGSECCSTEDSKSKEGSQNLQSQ
# Sequence of Estrogen receptor (Mus musculus) (P19785 whole entry, looked up): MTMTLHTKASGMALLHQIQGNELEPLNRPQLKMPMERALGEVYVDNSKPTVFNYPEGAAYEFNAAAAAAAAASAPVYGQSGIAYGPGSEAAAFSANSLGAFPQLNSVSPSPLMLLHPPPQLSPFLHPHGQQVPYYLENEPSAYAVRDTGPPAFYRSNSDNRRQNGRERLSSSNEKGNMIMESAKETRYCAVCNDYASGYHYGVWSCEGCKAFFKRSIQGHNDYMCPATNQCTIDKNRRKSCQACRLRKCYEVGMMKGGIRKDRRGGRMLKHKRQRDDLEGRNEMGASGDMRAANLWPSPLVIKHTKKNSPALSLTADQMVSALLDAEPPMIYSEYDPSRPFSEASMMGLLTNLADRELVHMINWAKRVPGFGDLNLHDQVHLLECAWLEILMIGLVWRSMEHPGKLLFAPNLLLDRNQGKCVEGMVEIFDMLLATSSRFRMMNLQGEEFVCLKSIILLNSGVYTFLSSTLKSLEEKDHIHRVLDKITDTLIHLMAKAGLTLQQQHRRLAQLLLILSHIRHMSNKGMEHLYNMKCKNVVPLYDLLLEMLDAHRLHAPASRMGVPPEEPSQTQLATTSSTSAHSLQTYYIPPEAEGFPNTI
row,Structure (SMILES),relative binding affinity (RBA)
1,C[C@]12CC[C@@H]3c4ccc(O)cc4CC[C@H]3[C@@H]1CC[C@@]2(O)/C=C\I,46.7
2,C[C@@H]1Cc2cc(O)ccc2[C@H]2CC[C@@]3(C)[C@@H](CC[C@@]3(O)/C=C/I)[C@H]12,43.2
3,CO[C@H]1C[C@@]2(C)[C@@H](CC[C@@]2(O)/C=C/I)[C@@H]2CCc3cc(O)ccc3[C@H]21,27.7
4,CCO[C@H]1C[C@@]2(C)[C@@H](CC[C@@]2(O)/C=C/I)[C@@H]2CCc3cc(O)ccc3[C@H]21,21.6
5,C[C@@H]1Cc2cc(O)ccc2[C@H]2CC[C@@]3(C)[C@@H](CC[C@@]3(O)/C=C\I)[C@H]12,44.9
6,C#C[C@]1(O)CC[C@H]2[C@@H]3CCc4cc(O)ccc4[C@H]3[C@@H](OC)C[C@@]21C,15.3
7,C#C[C@]1(O)CC[C@H]2[C@@H]3[C@H](C)Cc4cc(O)ccc4[C@H]3CC[C@@]21C,73.1
8,CO[C@H]1C[C@@]2(C)[C@@H](CC[C@@]2(O)/C=C\I)[C@@H]2CCc3cc(O)ccc3[C@H]21,32
9,C[C@]12CC[C@@H]3c4ccc(O)cc4CC[C@H]3[C@@H]1CC[C@@]2(O)/C=C/I,32.8
10,CCO[C@H]1C[C@@]2(C)[C@@H](CC[C@@]2(O)/C=C\I)[C@@H]2CCc3cc(O)ccc3[C@H]21,30.8
11,C=C[C@]1(O)CC[C@H]2[C@@H]3[C@H](C)Cc4cc(O)ccc4[C@H]3CC[C@@]21C,58.1
12,C=C[C@]1(O)CC[C@H]2[C@@H]3CCc4cc(O)ccc4[C@H]3[C@@H](OC)C[C@@]21C,13.5
13,C#C[C@]1(O)CC[C@H]2[C@@H]3CCc4cc(O)ccc4[C@H]3[C@@H](OCC)C[C@@]21C,21
